Screening results from PubChem BioAssay.
Sampled rows, rich in hits. Any-hit rate of the full collection: about 2%.
SENP1 FRET inh = inhibitors of human SENP1 SUMO protease catalytic domain | Q9P0U3 | inhibition, % at 10 µM | 0.21% of 360,000 active | recombinant SENP1 catalytic domain, CyPet-SUMO1-YPet FRET cleavage;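 active = inhibition at least 30% at 10 µM, raw YFP signal under a set limit, fluorescence ratio 0.5 to 1.5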;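 note: 0% = enzyme with DMSO and 100% = no enzyme wells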
Target sequence (Q9P0U3 419-644 limits assumed): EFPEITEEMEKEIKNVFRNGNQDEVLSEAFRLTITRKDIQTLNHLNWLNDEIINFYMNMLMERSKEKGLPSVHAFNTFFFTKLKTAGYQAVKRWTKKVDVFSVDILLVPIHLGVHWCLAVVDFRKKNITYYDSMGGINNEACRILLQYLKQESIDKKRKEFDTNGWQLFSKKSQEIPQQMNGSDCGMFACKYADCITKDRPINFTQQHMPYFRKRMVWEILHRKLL
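system = hSENP1 catalytic domain, recombinant | reagent = SFCypet-SUMO1-SFYpet substrate at 25 nM | doses = one dose per compound, 10 µM, 0.5% DMSO | incubation = enzyme reaction for 50 min at room temperature, dark | measured by = FRET, CFP and YFP emission | controls = no-enzyme low, enzyme-DMSO high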
ATG4B inh = ATG4B (human) cysteine protease inhibition | Q9Y4P1 | ATG4B cleavage of LC3-PLA2, NBD-HPC fluorescence, 1 h | inhibition, % at 8.33 µM | 0.51% of 340,000 active
Rpn11 block = Rpn11 (human) deubiquitinase inhibition | O00487 | human 26S proteasome, Ub4-pepOG fluorescence polarization; 20S core pre-blocked with epoxomicin | inhibition, % at 20 µM | 0.59% of 360,000 active | AID 588493;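 active = inhibition at 20 µM, scaled to each plate's controls, above about 33%, limit read from the data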
TPT1 inhibitor = C. albicans TPT1 enzyme inhibition; recombinant caTPT1, FP RNA substrate dephosphorylation; inhibition, % at 5 µM; 0.81% of 300,000 active; AID 1962;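 active = inhibition above the mean of all tested compounds plus 3 SD, set per screening campaign, cut at about 24% in these data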;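 note: plate controls were DMSO alone for no effect and ferristatin control at 100 nM for full effect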
HNF4A DNA FP = change in binding of human HNF4 alpha to DNA; P41235; HNF4a-FITC DNA binding, fluorescence polarization, 1 h; activity change, % at 10 µM; 0.3% of 360,000 active; AID 1224865; in the data active = activity change above about 30%, passing the limit was not always enough
Target sequence (P41235 whole entry, looked up): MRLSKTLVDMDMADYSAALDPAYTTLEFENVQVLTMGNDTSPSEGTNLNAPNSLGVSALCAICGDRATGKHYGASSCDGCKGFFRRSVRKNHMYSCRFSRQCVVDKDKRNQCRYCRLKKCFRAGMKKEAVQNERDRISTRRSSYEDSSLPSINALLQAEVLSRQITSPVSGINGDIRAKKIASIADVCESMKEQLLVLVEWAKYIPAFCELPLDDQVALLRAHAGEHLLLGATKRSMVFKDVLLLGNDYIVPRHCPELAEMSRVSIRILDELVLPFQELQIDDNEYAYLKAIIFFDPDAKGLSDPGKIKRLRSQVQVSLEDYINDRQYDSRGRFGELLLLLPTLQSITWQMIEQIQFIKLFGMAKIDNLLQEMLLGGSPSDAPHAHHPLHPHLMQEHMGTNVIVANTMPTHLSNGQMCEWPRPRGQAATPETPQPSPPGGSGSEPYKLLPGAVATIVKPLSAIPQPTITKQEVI
CSN deneddyl inh = inhibitors of human CSN-mediated cullin deneddylation | Q92905 | Purified CSN, SCF-Nedd8-OG deneddylation, fluorescence polarization | inhibition, % at 12.5 µM | 0.38% of 360,000 active;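 active = pattern-corrected inhibition above about 35%, with an unprinted fluorescence ratio check between 0.5 and 1.5, limit read from the data, passing the limit was not always enough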;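 note: 0% = enzyme with substrate and 100% = substrate without enzyme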
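Test system: purified human Csn5 enzyme expressed in HEK293T cells. Amount: 0.24 nM enzyme. Reagent: SCFSkp2-Nedd8OG substrate at 10 nM final. Schedule: 90 min incubation of compound, enzyme and substrate at room temperature. Detection: fluorescence polarization. Read-out: % inhibition of substrate cleavage by Csn5.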
Rpn11 confirm = Rpn11 inhibition confirmation, single concentration. inhibition, % at 20 µM. shares compounds with Rpn11 block. purified human 26S proteasome, Ub4-pepOG fluorescence polarization; proteasome pretreated with epoxomicin. 29% of 1,900 active
MMP-2 inh = counter-screen for RPN11 inhibitors: inhibition of human MMP-2. shares compounds with Rpn11 block. recombinant MMP-2, FRET peptide cleavage fluorescence. inhibition, % at 20 µM. 4% of 1,900 active. AID 602330;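 note: human MMP-2 activated beforehand with APMA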
Thrombin FP = blocks bovine thrombin, flagging nonselective RPN11 hits; bovine thrombin cleavage of Ub4-pepOG, fluorescence polarization; 13% of 1,900 active; shares compounds with Rpn11 block; inhibition, % at 20 µM; AID 602333;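 active = mean inhibition at least 40% at 20 µM, or signal 3 deviations below plate average, so some actives read negative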;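 note: plate controls were thrombin with DMSO for no effect and buffer wells lacking thrombin for full effect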
* hit, by the source's call. Cut-off read from the data, not from the text of the source, unless noted: active = inhibition above about 40%; inactive = the rest.

`CCOC(=O)Nc1ccc2c(c1)Cc1cc([N+](=O)[O-])ccc1-2` gave SENP1 FRET inh -19.8, ATG4B inh -7.0, Rpn11 block 20.2, HNF4A DNA FP 24.5 and CSN deneddyl inh 3.2.
C[C@H](CO)N1C[C@H](C)[C@@H](CN(C)S(=O)(=O)c2ccc(F)cc2)Oc2c(NC(=O)Cc3ccccc3)cccc2C1=O was read as SENP1 FRET inh 1.2, ATG4B inh -4.1, Rpn11 block 4.1, HNF4A DNA FP 4.0 and CSN deneddyl inh -1.9.
`O=C(Cc1cccc(NC(=O)C2CCN(C(=O)CCc3ccccc3)CC2)c1)Nc1cccc(C(=O)N2CCCC2)c1` gave SENP1 FRET inh -2.1, ATG4B inh -19.8, Rpn11 block -0.7, HNF4A DNA FP -6.7 and CSN deneddyl inh 0.5.
Screening Cc1ccc(C(=O)/C=C/c2c[nH]c3ccccc23)cc1 returned SENP1 FRET inh -20.0, ATG4B inh 19.9, Rpn11 block 20.7, TPT1 inhibitor 14.7, HNF4A DNA FP 6.0 and CSN deneddyl inh -0.9.
Screening CCCCOC(=O)Nc1nnc(CCOCC)s1 returned SENP1 FRET inh 3.0, ATG4B inh -2.3, Rpn11 block 33.6*, TPT1 inhibitor -0.4, HNF4A DNA FP 4.1, CSN deneddyl inh -1.4, Rpn11 confirm -1.2, MMP-2 inh -15.0 and Thrombin FP -3.1.
`Cc1cc2c(cn1)C(CCC#N)(CCC#N)c1ccccc1-2` gave SENP1 FRET inh 0.2, ATG4B inh 1.7, Rpn11 block -1.3, TPT1 inhibitor 0.6, HNF4A DNA FP 4.7 and CSN deneddyl inh -0.9.
`CCCCCCCCCCCCCCCC[n+]1ccc(C(N)=O)cc1` gave SENP1 FRET inh -1.6, ATG4B inh 32.7, Rpn11 block 67.2*, TPT1 inhibitor 0.8, HNF4A DNA FP 14.5, CSN deneddyl inh 3.4, Rpn11 confirm 14.7, MMP-2 inh -10.4 and Thrombin FP -18.4.
`NC(=O)NC(Cc1ccccc1)C(=O)NNC(=O)COc1ccccc1Cl` (stereo not given) gave SENP1 FRET inh 1.9, ATG4B inh -7.9, Rpn11 block -6.5, HNF4A DNA FP 0.3 and CSN deneddyl inh 0.0.
For Cc1ccsc1C(=O)NCc1ccccc1Cl the results were SENP1 FRET inh 0.3, ATG4B inh 2.0, Rpn11 block 4.7, TPT1 inhibitor -2.2, HNF4A DNA FP -3.4 and CSN deneddyl inh 5.0.
COc1cccc(-c2cc(C(=O)Nc3cc(C)on3)no2)c1 was read as SENP1 FRET inh -0.2, ATG4B inh 6.4, Rpn11 block 59.0*, TPT1 inhibitor -0.4, HNF4A DNA FP -5.0, CSN deneddyl inh 7.5, Rpn11 confirm 30.7, MMP-2 inh 32.0 and Thrombin FP -7.1.
O=C(/C=C/c1ccc(F)cc1)Nc1cc(S(=O)(=O)N2CCOCC2)ccc1N1CCOCC1 was read as SENP1 FRET inh 2.2, Rpn11 block 89.8*, HNF4A DNA FP 0.3, CSN deneddyl inh 2.5, Rpn11 confirm 10.3, MMP-2 inh 8.1 and Thrombin FP 2.3.
`C=CCC[C@H](Cc1ccc(F)cc1)C(=O)OC[C@@H](NC(=O)[C@H](CC=C)CC(=O)NCCO)c1ccccc1` gave SENP1 FRET inh 5.0, ATG4B inh -11.0, Rpn11 block -3.3, HNF4A DNA FP -2.4 and CSN deneddyl inh -1.4.
For CC1(C(=O)NS(=O)(=O)c2cccs2)CCN1C(=O)C1CC1 (stereo not given) the results were SENP1 FRET inh 1.2, Rpn11 block 0.2, HNF4A DNA FP -7.4 and CSN deneddyl inh 0.9.
`O=C(COc1ccc([N+](=O)[O-])cc1)Nc1cccc2nsnc12` gave SENP1 FRET inh -26.1, ATG4B inh -2.6, Rpn11 block 75.3*, TPT1 inhibitor 10.6, HNF4A DNA FP 26.6, CSN deneddyl inh 16.3, Rpn11 confirm 4.0, MMP-2 inh -3.2 and Thrombin FP 5.2.
`CC1(C(=O)NS(=O)(=O)c2cccc(OC(F)F)c2)CCN1C(=O)c1ccccc1CCc1ccccc1` (stereo not given) gave SENP1 FRET inh 0.2, Rpn11 block -0.2, HNF4A DNA FP 1.2 and CSN deneddyl inh -0.4.
N#Cc1ccc(S(=O)(=O)N2CCCCC2c2cc(C(=O)N3CCOCC3)no2)cc1 (stereo not given) was read as SENP1 FRET inh -1.4, Rpn11 block 0.1, HNF4A DNA FP -2.3 and CSN deneddyl inh -4.3.
Screening Cc1cc(=O)n2[nH]c(-c3ccsc3-n3c(C)ccc3C)cc2n1 returned SENP1 FRET inh -16.0, ATG4B inh 3.2, Rpn11 block 39.1*, TPT1 inhibitor 14.7, HNF4A DNA FP -9.7, CSN deneddyl inh 41.8, Rpn11 confirm -7.1, MMP-2 inh -5.9 and Thrombin FP 12.1.
`CS(=O)(=O)c1ccc(C(=O)OCC(=O)NCc2cccs2)cc1[N+](=O)[O-]` gave SENP1 FRET inh 1.0, ATG4B inh -1.2, Rpn11 block 41.0*, HNF4A DNA FP 3.9, CSN deneddyl inh 7.2, Rpn11 confirm -23.5, MMP-2 inh -31.8 and Thrombin FP -32.8.
`Cc1cc(C)c2nc(/N=C(\N)NC(=O)Nc3ccccc3)nc(C)c2c1` gave SENP1 FRET inh -3.1, ATG4B inh -19.1, Rpn11 block 46.8*, TPT1 inhibitor -3.0, HNF4A DNA FP 6.2, CSN deneddyl inh 7.6, Rpn11 confirm 15.4, MMP-2 inh 28.5 and Thrombin FP -8.2.
`CCSC1=N/C(=C\c2ccc3c(c2)OCO3)C(=O)S1` gave SENP1 FRET inh -117.8, ATG4B inh -16.8, Rpn11 block 41.7*, TPT1 inhibitor -9.2, HNF4A DNA FP -8.3, CSN deneddyl inh 6.4, Rpn11 confirm 73.6*, MMP-2 inh -25.7 and Thrombin FP -53.0.
For COC(=O)c1oc2ccc(Br)cc2c1-n1cccc1 the results were SENP1 FRET inh -2.3, ATG4B inh 5.3, Rpn11 block 4.8, TPT1 inhibitor -4.5, HNF4A DNA FP 1.6 and CSN deneddyl inh 3.6.
